The structures appear in SMILES notation.

Assay [1] deals with Telomerase reverse transcriptase (Homo sapiens) (UniProt O14746). The assay is described as follows: Inhibition of human tert transcriptional activity assessed as SEAP activity at 1 uM after 24 hrs by SEAP reporter assay. Also noted: scale not given: the % may be the effect or the level left. A digest of the protocol:
(§1)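 Reporter assay for hTERT transcriptional activity using secreted alkaline phosphatase. About 2 × 10³ cells per well were grown for 24 h at 37 °C, then given fresh medium. Buffer was added to the medium: 2 M diethanolamine, 1 mM MgCl2 and 20 mM L-homoarginine. p-Nitrophenyl phosphate was added to 12 mM final. The rate of absorbance increase was read at 405 nm.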
On the technique in general: In a reporter assay the amount or activity of a reporter protein is the signal.

Assay [2] can be described thus: Cytotoxicity against human H1299 cells assessed as cell viability at 1 uM after 48 hrs by MTT assay. Type of assay: functional. The following applies: NCI-H1299, 48 h, read-out: Activity. A digest of the protocol: (§2)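 About 2×10³ H1299 cells per well were grown for 24 h at 37 °C in 5% CO2. Compound was dissolved in DMSO immediately before use, diluted in complete medium and left on cells for 48 h. MTT was then added for 4 h at 37 °C, followed by SDS/DMF lysis buffer for 16 h at 37 °C. Absorbance was read at 550 nm.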
On the technique in general: Tetrazolium dyes change colour on reduction, which living cells bring about.

The target of assay [3] is Telomerase reverse transcriptase (Homo sapiens) (UniProt O14746). Kind of assay: Inhibition of human tert transcriptional activity assessed as SEAP activity at 100 uM after 24 hrs by SEAP reporter assay. Also noted: scale not given: the % may be the effect or the level left. A digest of the protocol: as §1
Assay [4] is described as follows: Cytotoxicity against human H1299 cells assessed as cell viability at 10 uM after 48 hrs by MTT assay. It counts as functional. The following applies: NCI-H1299, 48 h, read-out: Activity. The gist of the method:
as §2

Assay [5] can be described thus: Cytotoxicity against human H1299 cells assessed as cell viability at 100 uM after 48 hrs by MTT assay. Type of assay: functional. The following applies: NCI-H1299, 48 h, read-out: Activity. A digest of the protocol:
as §2

In assay [6] the target is Telomerase reverse transcriptase (Homo sapiens) (UniProt O14746). The assay is described as follows: Inhibition of human tert transcriptional activity assessed as SEAP activity at 10 uM after 24 hrs by SEAP reporter assay. Also noted: scale not given: the % may be the effect or the level left. A digest of the protocol: as §1

Chain of Telomerase reverse transcriptase (Homo sapiens) (O14746 whole entry): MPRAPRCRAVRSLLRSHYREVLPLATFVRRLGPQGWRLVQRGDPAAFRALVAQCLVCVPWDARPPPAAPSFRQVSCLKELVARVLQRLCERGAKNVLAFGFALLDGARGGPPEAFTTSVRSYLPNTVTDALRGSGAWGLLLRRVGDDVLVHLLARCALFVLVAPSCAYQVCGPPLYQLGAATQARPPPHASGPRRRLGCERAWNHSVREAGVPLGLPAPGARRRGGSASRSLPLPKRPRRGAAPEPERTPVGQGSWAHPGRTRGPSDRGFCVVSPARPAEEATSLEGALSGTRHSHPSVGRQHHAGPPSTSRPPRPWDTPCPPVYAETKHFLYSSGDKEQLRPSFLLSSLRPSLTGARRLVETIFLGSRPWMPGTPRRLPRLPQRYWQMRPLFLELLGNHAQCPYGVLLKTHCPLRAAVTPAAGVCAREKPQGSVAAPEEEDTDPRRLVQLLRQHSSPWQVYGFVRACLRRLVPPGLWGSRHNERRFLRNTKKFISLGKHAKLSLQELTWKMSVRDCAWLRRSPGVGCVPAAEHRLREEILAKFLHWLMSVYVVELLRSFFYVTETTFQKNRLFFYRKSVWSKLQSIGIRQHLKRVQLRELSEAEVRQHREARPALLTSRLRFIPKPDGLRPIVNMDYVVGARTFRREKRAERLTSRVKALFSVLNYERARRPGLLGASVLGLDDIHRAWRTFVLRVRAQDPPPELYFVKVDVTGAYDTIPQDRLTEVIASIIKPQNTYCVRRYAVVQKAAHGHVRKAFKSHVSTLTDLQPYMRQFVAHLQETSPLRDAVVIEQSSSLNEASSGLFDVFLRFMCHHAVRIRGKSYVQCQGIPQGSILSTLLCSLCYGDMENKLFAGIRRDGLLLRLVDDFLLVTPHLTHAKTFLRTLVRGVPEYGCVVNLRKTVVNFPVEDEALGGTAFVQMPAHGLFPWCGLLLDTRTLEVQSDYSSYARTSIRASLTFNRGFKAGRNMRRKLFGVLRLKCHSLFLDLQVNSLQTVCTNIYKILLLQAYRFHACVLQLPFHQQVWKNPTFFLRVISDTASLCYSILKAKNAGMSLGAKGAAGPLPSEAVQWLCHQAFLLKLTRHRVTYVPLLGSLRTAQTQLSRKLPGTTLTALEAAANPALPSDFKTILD

With `Cc1cc(C(=O)Sc2nc3ccc4c(c3[nH]2)C(=O)c2ccccc2C4=O)c(C)o1`, the Activity in assay [1] was 104%; in assay [3], 89%; in assay [6], 100%. In assay [2], the viability at 1 µM turned out to be 95%. In addition, in assay [4], the viability at 10 µM stood at 91%. Moreover, the viability at 100 µM in assay [5] was 95%.
Consider `Cc1ccccc1CSc1nc2ccc3c(c2[nH]1)C(=O)c1ccccc1C3=O`, for which the figures for the Activity in assay [1], in assay [3] and in assay [6] were 88%, 29% and 83%, respectively. For the same compound, the viability at 1 µM in assay [2] stood at 88%. In assay [4], the viability at 10 µM worked out at 81%. Moreover, in assay [5], the viability at 100 µM is 76%.
For the compound `O=C1c2ccccc2C(=O)c2c1ccc1nc(SCCCCCCCl)[nH]c21`, the results for the Activity in assay [1], in assay [3] and in assay [6] were 105%, 53% and 98%, respectively. The viability at 1 µM in assay [2] was 83%. Also, the viability at 10 µM in assay [4] worked out at 85%. In assay [5], the viability at 100 µM came to 88%.
For `CCCCSc1nc2ccc3c(c2[nH]1)C(=O)c1ccccc1C3=O`, the Activity came out at 111% in assay [1], 53% in assay [3] and 105% in assay [6]. Moreover, the viability at 1 µM in assay [2] was 82%. In assay [4], the viability at 10 µM stood at 135%. Besides, the viability at 100 µM in assay [5] worked out at 77%.
With `CCN(CC)C(=O)Sc1nc2ccc3c(c2[nH]1)C(=O)c1ccccc1C3=O`, the Activity in assay [1] amounted to 106%; in assay [3] it was 88%; in assay [6] it was 104%. Moreover, in assay [2], the viability at 1 µM came out at 118%. In assay [4], the viability at 10 µM is 119%. In assay [5], the viability at 100 µM was 116%.
On to `O=C1c2ccccc2C(=O)c2c1ccc1nc(SCCC(=O)N3CCCC3)[nH]c21`, for which the Activity came out at 87% in assay [1], 67% in assay [3] and 90% in assay [6]. Further, the viability at 1 µM in assay [2] worked out at 107%. Besides, the viability at 10 µM in assay [4] was 110%. In addition, in assay [5], the viability at 100 µM came to 57%.
As to `CCN(CC)C(=O)CCSc1nc2ccc3c(c2[nH]1)C(=O)c1ccccc1C3=O`, the values for the Activity in assay [1], in assay [3] and in assay [6] were 97%, 64% and 98%, respectively. Further, the viability at 1 µM in assay [2] amounted to 94%. Moreover, the viability at 10 µM in assay [4] came out at 77%. The viability at 100 µM in assay [5] was 44%.
As for `CCCN(CCC)C(=O)CSc1nc2ccc3c(c2[nH]1)C(=O)c1ccccc1C3=O`, the Activity was 94% in assay [1], 85% in assay [3] and 91% in assay [6]. Further, in assay [2], the viability at 1 µM is 95%. Moreover, in assay [4], the viability at 10 µM was 86%. Also, in assay [5], the viability at 100 µM was 93%.
For the compound `O=C1c2ccccc2C(=O)c2c1ccc1nc(SCCC(=O)N3CCOCC3)[nH]c21`, the Activity in assay [1] was found to be 105%; in assay [3], 45%; in assay [6], 97%. Moreover, in assay [2], the viability at 1 µM is 99%. In addition, in assay [4], the viability at 10 µM stood at 102%. For the same compound, in assay [5], the viability at 100 µM was 50%.
Turning to `O=C1c2ccccc2C(=O)c2c1ccc1nc(SC(=O)N3CCCC3)[nH]c21`, the Activity is 96% in assay [1], 95% in assay [3] and 105% in assay [6]. The viability at 1 µM in assay [2] is 110%. The viability at 10 µM in assay [4] was found to be 117%. Moreover, in assay [5], the viability at 100 µM was determined as 124%.
On to `O=C1c2ccccc2C(=O)c2c1ccc1nc(SCCN3CCOCC3)[nH]c21`, for which the results for the Activity in assay [1], in assay [3] and in assay [6] were 119%, 36% and 105%, respectively. Moreover, the viability at 1 µM in assay [2] amounted to 106%. In assay [4], the viability at 10 µM came to 127%. In assay [5], the viability at 100 µM was 73%.
For the compound `COC(=O)CCCSc1nc2ccc3c(c2[nH]1)C(=O)c1ccccc1C3=O`, the Activity in assay [1] came out at 88%; in assay [3] it was 61%; in assay [6], 83%. For the same compound, in assay [2], the viability at 1 µM is 83%. Further, the viability at 10 µM in assay [4] was 83%. In addition, the viability at 100 µM in assay [5] is 57%.
Regarding `Nc1ccc2c(c1N)C(=O)c1ccccc1C2=O`, the viability at 1 µM in assay [2] was found to be 105%. The viability at 10 µM in assay [4] came out at 95%. For the same compound, in assay [5], the viability at 100 µM worked out at 39%. For the same compound, the Activity in assay [6] was determined as 77%.

Source of the values: ChEMBL document CHEMBL3120102, “Structure-based design, synthesis and biological evaluation of novel anthra[1,2-d]imidazole-6,11-dione homologues as potential antitumor agents” (2013).
